The values below come from ChEMBL document CHEMBL3102794, “Discovery of 2-pyridineformamide thiosemicarbazones as potent antiausterity agents” (2014).

Calls of active or inactive are those of the source. The calls are words filed in the database; no cut-off is given here. Where only a bound is given, the exact number is not on record here.

The nature of assay [1]: Cytotoxicity against human PANC1 cells in nutrient-deprived medium after 24 hrs by WST-8 assay. It is filed as functional, PANC-1. In short, it runs like this: (§1)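 PANC-1 cells were seeded at 1.5 × 10^4/well and grown 24 h in DMEM at 37 °C, 5% CO2. They were washed with D-PBS, then exposed to serial dilutions in DMEM or NDM for 24 h, with control and blank wells. Viability was read by WST-8 (10% in DMEM, 3 h, A450), averaged over three wells: (test−blank)/(control−blank)×100.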
Background: Tetrazolium dyes change colour on reduction, which living cells bring about.

Assay [2] relates to PANC-1. In words: Induction of apoptosis in human PANC1 cells in nutrient-deprived medium assessed as rupture of cell membrane at 1 uM after 24 hrs by phase contrast microscopy relative to control. It is filed as functional, cell-based. In short, it runs like this: (§2)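 Cells were seeded at 1 × 10^6 per 60 mm dish and allowed to attach for 24 h. They were washed twice and treated with 1 µM in DMEM or NDM for 24 h. EB/AO dye mixture (100 µg/ml each, in PBS) was added, and cells were imaged in fluorescent and phase-contrast modes at 40× objective. AO marks viable cells green; EB marks late apoptotic/necrotic cells red.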

Assay [3] is filed under the species Homo sapiens. Briefly: Inhibition of AKT (unknown origin) phosphorylation at T308 at 1 to 100 uM after 4 hrs by Western blotting analysis in presence of nutrient-deprived medium. In a few lines: (§3)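 Proteins were separated by SDS-PAGE (0.1% SDS) and transferred to PVDF. Membranes were blocked, washed in PBS with 0.1% polysorbate 20, and incubated overnight at room temperature with primary antibodies. HRP-conjugated secondary antibody was applied for 45 min at room temperature, and bands were detected by enhanced chemiluminescence.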

In assay [4] the test system is PANC-1. Briefly: Induction of apoptosis in human PANC1 cells in nutrient-deprived medium assessed as translocation of phosphatidylserine to external surface at 1 uM after 12 hrs by Annexin V-FITC/propidium iodide staining-based fluorescence microscopy. It is filed as functional, cell-based.
For assay [5], the target named is T1, Caspase-3 (Homo sapiens) (UniProt P42574).
T1 sequence (whole entry): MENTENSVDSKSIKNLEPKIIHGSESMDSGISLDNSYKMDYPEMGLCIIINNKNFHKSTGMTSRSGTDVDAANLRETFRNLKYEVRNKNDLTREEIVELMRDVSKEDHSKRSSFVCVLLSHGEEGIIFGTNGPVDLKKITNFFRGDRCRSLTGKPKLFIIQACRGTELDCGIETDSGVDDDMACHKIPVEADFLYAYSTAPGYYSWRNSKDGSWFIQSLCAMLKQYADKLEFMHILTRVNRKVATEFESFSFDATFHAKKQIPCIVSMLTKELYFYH
Briefly: Induction of caspase3 (unknown origin) cleavage after 4 hrs by Western blotting analysis in presence of nutrient-deprived medium. In short, it runs like this: as §3

Assay [6] deals with PANC-1. Briefly: Induction of apoptosis in human PANC1 cells in nutrient-deprived medium assessed as late apoptotic and necrotic cells at 1 uM after 24 hrs by ethidium bromide/acridine orange staining-based fluorescence microscopy relative to control. It counts as functional, cell-based. In short, it runs like this: as §2
The species named for assay [7] is Homo sapiens. Briefly: Inhibition of AKT (unknown origin) phosphorylation at S437 at 100 uM after 4 hrs by Western blotting analysis in presence of DMEM. In a few lines:
as §3

The subject of assay [8] is PANC-1. Briefly: Induction of apoptosis in human PANC1 cells in nutrient-deprived medium assessed as disruption of cell organelles at 1 uM after 24 hrs by phase contrast microscopy relative to control. It counts as functional, cell-based. In a few lines:
as §2

The target of assay [9] is T1, Caspase-3 (Homo sapiens). Briefly: Induction of caspase3 (unknown origin) cleavage after 4 hrs by Western blotting analysis in presence of DMEM. In a few lines: as §3
Assay [10] is filed under the species Homo sapiens. Briefly: Inhibition of AKT (unknown origin) phosphorylation at S437 at 1 to 100 uM after 4 hrs by Western blotting analysis in presence of nutrient-deprived medium. In a few lines:
as §3
A general note: In western blotting, separated proteins are transferred to a membrane and probed.

For assay [11], the system named is PANC-1. In words: Induction of apoptosis in human PANC1 cells in nutrient-deprived medium assessed as cell swelling at 1 uM after 24 hrs by phase contrast microscopy relative to control. It counts as functional, cell-based. In a few lines: as §2
The species entered for assay [12] is Homo sapiens. Briefly: Inhibition of AKT (unknown origin) phosphorylation at T308 at 100 uM after 4 hrs by Western blotting analysis in presence of DMEM. In short, it runs like this: as §3
The subject of assay [13] is PANC-1. In words: Ratio of arctigenin PC50 to compound PC50 for human PANC1 cells. It counts as functional.
Assay [14] concerns PANC-1. In words: Cytotoxicity against human PANC1 cells after 24 hrs by WST-8 assay in presence of DMEM. It is filed as functional, cell-based. In a few lines:
as §1

Compound `N/C(=N\NC(=S)N1CCCCCC1)c1ccccn1` showed a PC50 in assay [1] of 1.4 µM.
Regarding `Cc1ccnc(/C(N)=N/NC(=S)N2CCCCC2)c1`, the PC50 in assay [1] worked out at 1.8 µM.
Regarding `N/C(=N\NC(=S)N1CCOCC1)c1ccccn1`, the PC50 in assay [1] stood at 1.6 µM.
Still for that read-out and setting: next, `N/C(=N\NC(=S)N1CCSCC1)c1ccccn1`: 1.9 µM.
As to `CC(=O)O[C@H]1C(=O)[C@@]2(C)[C@H]([C@H](OC(=O)c3ccccc3)[C@]3(O)C[C@H](OC(=O)[C@H](O)[C@@H](NC(=O)c4ccccc4)c4ccccc4)C(C)=C1C3(C)C)[C@]1(OC(C)=O)CO[C@@H]1C[C@@H]2O` [PACLITAXEL], in assay [1], the PC50 was more than 200 µM.
Same read-out and setting: the figure for `Cc1ccnc(/C(N)=N/NC(=S)N2CCCCCC2)c1` is 1.7 µM.
In [1], `N/C(=N\NC(=S)N1CCN(c2ccccn2)CC1)c1ccccn1` gave a PC50 of 0.78 µM. Moreover, the result in the assay with PANC-1 [2], with PANC-1 [4], with PANC-1 [6], in the assay on PANC-1 [8] and with PANC-1 [11] was Active. In addition, the inhibition result in the assay filed under Homo sapiens [3], in the assay listed under Homo sapiens [7], in the assay filed under Homo sapiens [10] and in the assay filed under Homo sapiens [12] was “inactive” each time. In addition, the Activity entry on Caspase-3 (Homo sapiens) [5] and at Caspase-3 (Homo sapiens) [9] was “Dose-dependent effect” throughout.
Turning to `N/C(=N\NC(=S)N1CCCC1)c1ccccn1`, the PC50 in assay [1] came to 0.78 µM.
In assay [1], `Cc1ccnc(/C(N)=N/NC(=S)N2CCCC2)c1` had a PC50 of 0.37 µM. Also, in the assay with PANC-1 [13], the Ratio was determined as 2.
For the compound `Cc1ccnc(/C(N)=N/NC(=S)N2CCSCC2)c1`, in [1], the PC50 came out at 1.9 µM.
On the same count and under the same terms, the figure for `N/C(=N\NC(=S)N1CCCCC1)c1ccccn1` is 1.6 µM; for `COc1cc(C[C@H]2C(=O)OC[C@@H]2Cc2ccc(OC)c(OC)c2)ccc1O` [ARCTIGENIN] it is 0.85 µM.
In assay [1], `Nc1ccn([C@@H]2O[C@H](CO)[C@@H](O)C2(F)F)c(=O)n1` [GEMCITABINE] showed a PC50 of more than 200 µM. Moreover, the result with PANC-1 [14] was inactive.
`Cc1ccnc(/C(N)=N/NC(=S)N2CCOCC2)c1` registered a PC50 in [1] of 1.8 µM.
On the same count and under the same terms, next, `Cc1ccnc(/C(N)=N/NC(=S)N2CCN(c3ccccn3)CC2)c1`: 0.68 µM.
